Data set [1] concerns Human alphaherpesvirus 1. The experiment in a line: Antiviral activity against HSV1 ATCC VR260 by colorimetry. The data set is classed as functional, organism-based. A digest of the protocol:
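HSV-1 strain ATCC VR 260; colorimetric method; compounds tested at 50 μg/mL; acyclovir as positive control.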

Data set [2] has as its system Candida albicans. The experiment in a line: Antimicrobial activity against Candida albicans ATCC 90028 by tetrazolium/formazan assay. The format is functional, organism-based. A digest of the protocol: (§1)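 Candida albicans ATCC 90028 tested by tetrazolium/formazan assay; compounds at 50 μg/mL.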
For data set [3], the species on record is Gallus gallus. Briefly: Inhibition of blebbistatin-induced neurite outgrowth in chicken medulla neurons at 50 uM after 24 hrs. The data set is classed as functional.
Data set [4] in a line: Toxicity against E7 chicken spinal cord neurons assessed as effect on cell viability at 50 uM after 2 days. The note with it: 48 h. On the set-up: species or system Gallus gallus.
Data set [5] can be described thus: Toxicity against chicken medulla neurons assessed as effect on cell viability at 50 uM after 24 hrs. On the set-up: species or system Gallus gallus.
The subject of data set [6] is IPC-298. Briefly: Antiproliferative activity against human IPC298 cells assessed as cell density at 50 uM after 2 days. The data set is classed as functional. In short, it runs like this:
(§2)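 IPC-298 melanoma cells grown in DMEM/Ham's F12 with stabilized L-glutamine, 10% heat-inactivated FCS, penicillin/streptomycin. Plated at 100 000 cells per cm², cultured with or without compound (10 and 50 μM) for 2 days. Viable cells counted on phase-contrast digital pictures as cells per 0.36 mm². Debris and apoptotic nuclei judged by microscopy.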

For data set [7], the system named is IPC-298. The experiment in a line: Cytotoxicity against human IPC298 cells assessed as cell debris level at 50 uM after 2 days. The data set is classed as functional, cell-based. In short, it runs like this: as §2
For data set [8], the system named is IPC-298. Briefly: Cytotoxicity against human IPC298 cells assessed as apoptotic cell nuclei level at 50 uM after 2 days. The format is functional, cell-based. In short, it runs like this:
as §2

The subject of data set [9] is Human alphaherpesvirus 1. The experiment in a line: Antiviral activity against HSV1 ATCC VR260 at 50 ug/mL by colorimetry. The format is functional, organism-based. In short, it runs like this: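 Against HSV-1 strain ATCC VR 260, colorimetric method; compounds at 50 μg/mL; acyclovir as positive control.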
The next data set concerns Plasmodium falciparum. Briefly: Antimalarial activity against multidrug-resistant Plasmodium falciparum K1 at 10 ug/mL. The format is functional, organism-based. In short, it runs like this: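 P. falciparum K1 maintained in continuous culture; in vitro activity quantified by microculture radioisotope technique; compounds tested at 10 μg/mL.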
For data set [10], the system named is Candida albicans. Briefly: Antimicrobial activity against Candida albicans ATCC 90028 at 50 ug/mL by tetrazolium/formazan assay. The data set is classed as functional, organism-based. In short, it runs like this:
as §1

The species named for data set [11] is Gallus gallus. Briefly: Inhibition of neurite outgrowth in E7 chicken spinal cord neurons at 50 uM after 2 days. The format is functional. In short, it runs like this: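 Spinal cord (anterior) from 7-day chicken embryos dissociated with trypsin/DNAseI at 37 °C for 20 min, washed in HEPES-buffered medium. 50 000 cells plated per 1 cm² on polylysine/fibronectin coating in HBM with 10% FCS at 37 °C, no CO₂. Cultured with or without compound (10 or 50 μM) for 2 days; neurites scored by phase-contrast microscopy.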

For the next data set, the system named is Capan-2. Briefly: Inhibition of cell migration of human Capan 2 cells at 50 uM after 20 h by scratch migration assay. Particulars: Capan-2, 20 h.
A further data set is filed under the species Homo sapiens. The experiment in a line: Effect on cell viability of human Capan II cells assessed as cell morphology changes at 50 uM after 20 h.
For data set [12], the system named is Mycobacterium tuberculosis. Briefly: Antimycobacterial activity.

In brackets after ≈: the same amount, converted by molar mass. Activity calls are given as the source filed them. The rule behind the calls is not given here. Residues, ends and D or L forms follow the SMILES beside them.

As for `Nc1nc2c(ncn2COCCO)c(=O)[nH]1` [ACYCLOVIR], in the data set with Human alphaherpesvirus 1 [1], half-maximal inhibition (IC50) was put at 0.5 µg/mL (≈ 2.22 µM).
Consider `C[C@@H]1[C@H](O)[C@@H](C)/C=C/C=C/C=C/C=C/C=C/C=C/C=C/[C@H](O[C@@H]2O[C@H](C)[C@@H](O)[C@H](N)[C@@H]2O)C[C@@H]2O[C@](O)(C[C@@H](O)C[C@@H](O)[C@H](O)CC[C@@H](O)C[C@@H](O)CC(=O)O[C@H]1C)C[C@H](O)[C@H]2C(=O)O` [AMPHOTERICIN B], for which the midpoint of inhibition with Candida albicans [2], the IC50, lay at 0.08 µg/mL (≈ 0.0866 µM).
Turning to `CC(C)C[C@@H]1NC(=O)CNC(=O)[C@H](Cc2c[nH]c3ccccc23)NC(=O)[C@@H]2CCCN2C(=O)[C@H]([C@@H](C)O)NC(=O)[C@H](CC(C)C)NC(=O)[C@H](CC(C)C)NC1=O` [INTEGERRIMIDE A] (cyclo(GLLLTPW)), the result in the data set filed under Gallus gallus [3] and in the data set filed under Gallus gallus [11] was Active. In addition, the Activity entry in [4] was “Non-toxic”; in [5] it was “Non-toxic”; with IPC-298 [6] it was 40%. In addition, the result in the data set with IPC-298 [7], in the data set on IPC-298 [8], in the data set on Human alphaherpesvirus 1 [9], in the data set on Plasmodium falciparum, in the data set with Candida albicans [10] and in the data set filed under Homo sapiens was inactive. For the same compound, the inhibition at 50 µM with Capan-2 came out at 30%.
For `CC(C)C[C@@H]1NC(=O)[C@H](C)NC(=O)[C@H](Cc2c[nH]c3ccccc23)NC(=O)[C@@H]2CCCN2C(=O)[C@H](CO)NC(=O)[C@H](C(C)C)NC(=O)[C@H](CC(C)C)NC1=O` [INTEGERRIMIDE B] (cyclo(ALLVSPW)), the Activity result in data set [4] is listed as “Non-toxic”; in [5], “Non-toxic”; with IPC-298 [6], 40%. The result with IPC-298 [7], in the data set with IPC-298 [8], in the data set with Human alphaherpesvirus 1 [9], in the data set with Plasmodium falciparum, in the data set on Candida albicans [10] and in the data set filed under Homo sapiens was inactive. For the same compound, in the data set filed under Gallus gallus [11], the outcome was Active. For the same compound, testing at 50 µM in the data set with Capan-2 gave an inhibition of 20%.
Compound `NNC(=O)c1ccncc1` [ISONIAZID] came in with an MIC in data set [12] of 0.1 µg/mL (≈ 0.729 µM).
Consider `NC[C@H]1O[C@H](O[C@H]2[C@H](O)[C@@H](O[C@H]3O[C@H](CO)[C@@H](O)[C@H](N)[C@H]3O)[C@H](N)C[C@@H]2N)[C@H](O)[C@@H](O)[C@@H]1O` [KANAMYCIN], for which inhibition of growth in data set [12] (MIC) required 2.5 µg/mL (≈ 5.16 µM).
`CO[C@H]1/C=C/O[C@@]2(C)Oc3c(C)c(O)c4c(O)c(c(/C=N/N5CCN(C)CC5)c(O)c4c3C2=O)NC(=O)/C(C)=C\C=C\[C@H](C)[C@H](O)[C@@H](C)[C@@H](O)[C@@H](C)[C@H](OC(C)=O)[C@@H]1C` [RIFAMPIN] returned a minimal inhibitory concentration (MIC) in data set [12] of 0.0023 µg/mL (≈ 0.00279 µM). This MIC is about 1100-fold lower than that of the compound before.

Source of the values: ChEMBL document CHEMBL1158078, “Integerrimides A and B, cyclic heptapeptides from the latex of Jatropha integerrima” (J Nat Prod, 2006).
